Data as given in paper PMC9444296 (Investigative Radiology, 2022).
Entries after “also recorded” stand apart in the source; their conditions may differ.

Tests used:
[1] = Plasma protein binding, rat plasma; format: in vitro ADME; conditions: 37°C, 3 min, 10 kDa ultrafiltration, Gd by ICP-OES, n = 4
How it was run: (§1)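 Test compound at 50, 80 or 110 μM was incubated with human, dog or rat plasma (alongside HSA 40 mg/mL and PBS) at 37°C for 3 min. Mixtures were kept overnight and centrifuged to remove insolubles. Gd was measured by ICP-OES, and the binding ratio was taken as bound over total concentration.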

[2] = Plasma protein binding, human plasma; format: in vitro ADME; conditions: 37°C, 3 min, 10 kDa ultrafiltration, Gd by ICP-OES, n = 4
How it was run: as §1

[3] = Plasma stability, rat plasma; format: in vitro ADME; conditions: 0.5 mM, 37°C, HPLC; for average remaining percentage of intact MT218: n = 2
How it was run: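 Test compound at 0.5 mM was incubated in human, rat or dog plasma at 37°C for up to 48 h, with PBS as control. Samples were mixed with methanol, centrifuged, and the intact compound was quantified by analytical reversed-phase (C18) HPLC.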

[4] = Metabolic stability in human hepatocytes; format: in vitro ADME; conditions: 2 hours of incubation, LC-MS/MS
[5] = Metabolic stability in SD rat hepatocytes; format: in vitro ADME; conditions: 2 hours of incubation, LC-MS/MS
[6] = Metabolic stability in beagle dog hepatocytes; format: in vitro ADME; conditions: 2 hours of incubation, LC-MS/MS
[7] = Metabolic stability in cynomolgus monkey hepatocytes; format: in vitro ADME; conditions: 2 hours of incubation, LC-MS/MS
[8] = tested on: LNCaP human prostate tumors; assay: Contrast-enhanced MRI of LNCaP prostate tumor xenografts in rats; format: in vivo, rat; conditions: 3 T, n = 3
How it was run: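 Male rats carried subcutaneous flank xenografts of 4 × 10⁶ PC3 or 8 × 10⁶ LNCaP cells in Matrigel-PBS (1:1) and were imaged once tumours exceeded 100 mm³. Scans used 1 mm slices, 2 averages and a 128 × 128 matrix. The same tumour-bearing rats were reused across agents and doses, with a clinical Gd agent at 0.1 mmol Gd/kg as comparator.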

CNR2 = CNR2 (Homo sapiens, UniProt P34972); assay: SAFETYscan E/IC50 assay, CNR2; format: biochemical; conditions: concentration range 0.005 to 100 μM
How it was run: (§2)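 Contract-laboratory in vitro panel of 78 targets, run in agonist and/or antagonist modes under provider SOPs over 0.005 to 100 μM. Panel formats included enzyme fragment complementation, FLIPR-based cellular assays, kinase binding and enzymatic assays.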

OPRD1 = OPRD1 (Homo sapiens, UniProt P41143); assay: SAFETYscan E/IC50 assay, OPRD1; format: biochemical; conditions: concentration range 0.005 to 100 μM
How it was run: as §2

CAV1.2 = CAV1.2 (Homo sapiens, UniProt Q13936); assay: SAFETYscan E/IC50 assay, CAV1.2; format: biochemical; conditions: concentration range 0.005 to 100 μM
How it was run: as §2

GABAA = assay: SAFETYscan E/IC50 assay, GABAA; format: biochemical; conditions: concentration range 0.005 to 100 μM
How it was run: as §2

[9] = Pharmacokinetics in beagle dogs; format: in vivo, dog; conditions: for AUC: AUC 0-6h; for AUC / AUCINF / C0 / Cl / MRT / T1/2 / Vz: Gd by ICP-MS, NCA, n = 3
SD rats = assay: Single and repeated dose toxicity and toxicokinetics in SD rats; format: in vivo, rat; conditions: for NOAEL: SD rats; for accumulation ratio AUC0–24h (D14)/AUC0–24h (D1) of Gd: 14 days
How it was run: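 GLP study in SD rats aged 6–7 weeks (M 200–246 g, F 175–224 g). […] Clinical observation, organ weights and macro/microscopic histopathology were done. Plasma exposure (AUC0–24h, C0) was taken on D1 and D14, with accumulation ratio AUC0–24h(D14)/AUC0–24h(D1) of Gd.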

CYP3A4 [10] = biological target: CYP3A4 (Homo sapiens, UniProt P08684); conditions: 0.01, 0.1, 1, 10, and 100 μM, pooled human liver microsomes 0.5 mg/mL
CYP2B6 = conditions: human primary hepatocytes, 1, 10, and 100 μM
CYP3A4 [11] = conditions: human primary hepatocytes, 1, 10, and 100 μM
CYP2C9 = CYP2C9 (Homo sapiens, UniProt P11712); assay: CYP2C9 inhibition in human liver microsomes; conditions: 0.01, 0.1, 1, 10, and 100 μM, pooled human liver microsomes 0.5 mg/mL
[12] = beagle dog ♀, 0.04 mmol/kg single IV
[13] = beagle dog ♀, 0.1 mmol/kg single IV
[14] = beagle dog ♀, 0.2 mmol/kg single IV
[15] = beagle dog ♂, 0.04 mmol/kg single IV
[16] = beagle dog ♂, 0.1 mmol/kg single IV
[17] = beagle dog ♂, 0.2 mmol/kg single IV

CAV1.2, sequence (P54289 957-1103): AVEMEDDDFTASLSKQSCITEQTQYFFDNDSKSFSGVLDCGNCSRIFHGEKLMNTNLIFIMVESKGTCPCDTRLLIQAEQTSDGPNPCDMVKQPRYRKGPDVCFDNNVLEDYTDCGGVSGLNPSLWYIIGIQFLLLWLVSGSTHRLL
CAV1.2, sequence (Q08289 whole entry, further chain): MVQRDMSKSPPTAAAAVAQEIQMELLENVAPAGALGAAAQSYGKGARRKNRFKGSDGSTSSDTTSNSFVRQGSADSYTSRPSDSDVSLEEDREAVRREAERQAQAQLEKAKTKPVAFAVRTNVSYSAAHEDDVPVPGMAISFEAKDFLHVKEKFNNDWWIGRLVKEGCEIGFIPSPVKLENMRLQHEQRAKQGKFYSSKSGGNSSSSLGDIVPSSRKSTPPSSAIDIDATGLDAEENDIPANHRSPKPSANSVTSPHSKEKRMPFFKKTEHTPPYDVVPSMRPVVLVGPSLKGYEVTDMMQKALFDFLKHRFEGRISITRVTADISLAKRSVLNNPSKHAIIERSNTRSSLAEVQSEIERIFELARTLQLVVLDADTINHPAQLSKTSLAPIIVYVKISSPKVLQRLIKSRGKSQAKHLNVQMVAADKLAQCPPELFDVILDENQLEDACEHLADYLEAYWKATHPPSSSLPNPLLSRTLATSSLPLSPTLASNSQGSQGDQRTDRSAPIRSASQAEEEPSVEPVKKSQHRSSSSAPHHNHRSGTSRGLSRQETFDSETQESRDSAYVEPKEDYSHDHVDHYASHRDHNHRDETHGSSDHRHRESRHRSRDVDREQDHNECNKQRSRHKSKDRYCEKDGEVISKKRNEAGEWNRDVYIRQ
CAV1.2, sequence (Q13936 whole entry): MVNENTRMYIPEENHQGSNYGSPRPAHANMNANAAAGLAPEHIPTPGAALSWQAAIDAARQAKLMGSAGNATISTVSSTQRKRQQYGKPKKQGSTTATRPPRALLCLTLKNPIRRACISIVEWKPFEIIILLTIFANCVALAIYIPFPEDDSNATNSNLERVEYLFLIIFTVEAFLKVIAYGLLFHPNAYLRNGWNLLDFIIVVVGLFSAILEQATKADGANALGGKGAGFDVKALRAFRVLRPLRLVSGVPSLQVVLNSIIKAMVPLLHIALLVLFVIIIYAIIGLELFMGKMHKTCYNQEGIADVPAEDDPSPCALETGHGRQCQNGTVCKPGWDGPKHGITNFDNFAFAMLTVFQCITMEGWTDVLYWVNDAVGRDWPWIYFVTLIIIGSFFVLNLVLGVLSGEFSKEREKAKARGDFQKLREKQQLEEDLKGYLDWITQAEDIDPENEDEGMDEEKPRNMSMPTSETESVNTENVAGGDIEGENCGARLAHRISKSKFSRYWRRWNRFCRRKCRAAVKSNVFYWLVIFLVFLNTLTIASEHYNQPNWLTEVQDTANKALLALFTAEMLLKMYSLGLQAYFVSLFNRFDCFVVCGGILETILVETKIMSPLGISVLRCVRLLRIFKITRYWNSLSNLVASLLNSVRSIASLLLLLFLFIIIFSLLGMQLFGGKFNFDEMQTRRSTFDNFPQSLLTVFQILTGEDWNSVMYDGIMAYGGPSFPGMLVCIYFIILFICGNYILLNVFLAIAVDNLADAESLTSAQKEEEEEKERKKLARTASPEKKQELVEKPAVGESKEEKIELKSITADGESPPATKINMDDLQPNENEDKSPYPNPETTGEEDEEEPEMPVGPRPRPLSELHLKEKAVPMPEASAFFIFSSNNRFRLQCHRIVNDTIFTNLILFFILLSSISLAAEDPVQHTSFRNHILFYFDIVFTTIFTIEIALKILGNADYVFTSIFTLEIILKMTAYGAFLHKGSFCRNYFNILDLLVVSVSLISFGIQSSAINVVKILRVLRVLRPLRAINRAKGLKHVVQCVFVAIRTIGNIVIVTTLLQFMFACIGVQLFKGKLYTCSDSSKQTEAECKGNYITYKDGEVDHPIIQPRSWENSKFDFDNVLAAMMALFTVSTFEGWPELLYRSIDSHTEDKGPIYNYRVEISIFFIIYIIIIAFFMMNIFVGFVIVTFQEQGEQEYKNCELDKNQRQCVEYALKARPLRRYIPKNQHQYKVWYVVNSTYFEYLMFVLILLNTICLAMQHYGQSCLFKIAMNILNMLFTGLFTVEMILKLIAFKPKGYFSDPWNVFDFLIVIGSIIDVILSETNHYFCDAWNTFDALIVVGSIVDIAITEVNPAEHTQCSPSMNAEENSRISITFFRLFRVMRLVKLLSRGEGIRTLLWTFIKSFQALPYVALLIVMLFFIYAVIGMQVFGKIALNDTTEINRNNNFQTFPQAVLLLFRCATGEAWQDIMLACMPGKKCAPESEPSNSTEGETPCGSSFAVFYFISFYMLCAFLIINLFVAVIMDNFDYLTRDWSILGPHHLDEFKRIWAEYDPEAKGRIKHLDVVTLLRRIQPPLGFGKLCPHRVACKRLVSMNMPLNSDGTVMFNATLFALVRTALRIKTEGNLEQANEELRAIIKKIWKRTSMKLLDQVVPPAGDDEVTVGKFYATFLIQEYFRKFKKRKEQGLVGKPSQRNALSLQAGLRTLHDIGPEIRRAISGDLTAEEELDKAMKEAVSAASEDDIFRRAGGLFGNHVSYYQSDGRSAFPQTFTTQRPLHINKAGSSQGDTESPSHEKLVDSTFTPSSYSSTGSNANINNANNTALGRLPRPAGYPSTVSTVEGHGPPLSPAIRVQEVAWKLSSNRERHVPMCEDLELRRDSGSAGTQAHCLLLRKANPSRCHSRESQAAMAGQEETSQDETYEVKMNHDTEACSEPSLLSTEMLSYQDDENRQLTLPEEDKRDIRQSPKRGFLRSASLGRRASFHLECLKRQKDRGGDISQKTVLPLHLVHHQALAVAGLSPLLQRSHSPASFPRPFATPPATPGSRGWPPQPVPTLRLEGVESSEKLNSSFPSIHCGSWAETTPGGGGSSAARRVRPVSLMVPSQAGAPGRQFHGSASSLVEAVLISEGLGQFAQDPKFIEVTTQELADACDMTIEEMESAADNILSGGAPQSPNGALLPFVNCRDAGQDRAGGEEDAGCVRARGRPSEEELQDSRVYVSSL
CAV1.2, sequence (P54289 25-956): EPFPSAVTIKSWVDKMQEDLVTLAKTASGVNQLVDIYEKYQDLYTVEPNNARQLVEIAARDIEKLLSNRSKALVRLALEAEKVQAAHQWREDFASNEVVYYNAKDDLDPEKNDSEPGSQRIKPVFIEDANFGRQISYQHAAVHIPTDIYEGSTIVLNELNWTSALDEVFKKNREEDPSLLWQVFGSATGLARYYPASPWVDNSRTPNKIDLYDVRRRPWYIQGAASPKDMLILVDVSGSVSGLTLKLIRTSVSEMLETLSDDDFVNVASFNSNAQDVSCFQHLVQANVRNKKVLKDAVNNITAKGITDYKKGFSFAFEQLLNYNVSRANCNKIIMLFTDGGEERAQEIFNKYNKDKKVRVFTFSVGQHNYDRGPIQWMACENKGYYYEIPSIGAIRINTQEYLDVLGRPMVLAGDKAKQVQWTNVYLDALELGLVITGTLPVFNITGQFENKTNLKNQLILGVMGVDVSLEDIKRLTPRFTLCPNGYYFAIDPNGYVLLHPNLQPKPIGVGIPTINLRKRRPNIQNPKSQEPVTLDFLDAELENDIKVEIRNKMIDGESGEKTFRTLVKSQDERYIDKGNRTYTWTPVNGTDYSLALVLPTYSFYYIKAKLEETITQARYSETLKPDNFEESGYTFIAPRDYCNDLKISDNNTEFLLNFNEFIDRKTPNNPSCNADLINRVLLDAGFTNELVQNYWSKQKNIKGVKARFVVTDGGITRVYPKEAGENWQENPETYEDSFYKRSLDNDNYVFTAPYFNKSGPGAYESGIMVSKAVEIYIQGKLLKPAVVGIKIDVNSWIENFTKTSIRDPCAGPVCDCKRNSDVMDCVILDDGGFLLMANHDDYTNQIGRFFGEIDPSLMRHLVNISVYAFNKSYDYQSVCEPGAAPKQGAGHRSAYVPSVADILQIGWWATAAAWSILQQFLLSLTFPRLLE
CYP3A4 (Homo sapiens, UniProt P08684), sequence (P08684 whole entry): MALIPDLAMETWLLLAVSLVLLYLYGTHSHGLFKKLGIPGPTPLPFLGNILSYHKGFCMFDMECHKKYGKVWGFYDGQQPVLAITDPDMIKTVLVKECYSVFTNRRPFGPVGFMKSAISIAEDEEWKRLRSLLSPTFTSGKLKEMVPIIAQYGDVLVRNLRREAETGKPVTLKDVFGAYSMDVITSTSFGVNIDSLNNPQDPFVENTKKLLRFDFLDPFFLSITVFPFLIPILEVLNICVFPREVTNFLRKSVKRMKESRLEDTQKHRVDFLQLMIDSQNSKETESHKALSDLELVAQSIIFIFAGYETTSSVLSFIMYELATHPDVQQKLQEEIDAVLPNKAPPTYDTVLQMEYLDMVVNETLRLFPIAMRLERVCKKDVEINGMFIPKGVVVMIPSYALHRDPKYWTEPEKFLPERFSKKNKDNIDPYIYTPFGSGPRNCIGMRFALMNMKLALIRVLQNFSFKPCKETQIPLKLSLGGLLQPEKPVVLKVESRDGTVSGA
OPRD1, sequence (P41143 whole entry): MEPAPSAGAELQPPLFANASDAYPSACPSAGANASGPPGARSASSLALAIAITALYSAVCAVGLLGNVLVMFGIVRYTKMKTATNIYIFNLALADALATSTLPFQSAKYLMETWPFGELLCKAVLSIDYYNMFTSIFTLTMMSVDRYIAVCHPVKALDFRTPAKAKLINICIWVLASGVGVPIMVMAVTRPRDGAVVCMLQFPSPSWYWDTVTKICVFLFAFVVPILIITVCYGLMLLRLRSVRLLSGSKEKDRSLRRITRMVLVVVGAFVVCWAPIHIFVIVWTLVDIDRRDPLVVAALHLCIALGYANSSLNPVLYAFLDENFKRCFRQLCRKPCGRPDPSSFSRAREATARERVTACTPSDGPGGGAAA

Substance: ZD2-N3-Gd(HP-DO3A) [MT218]
- binding ratio to plasma proteins ([1]; 50 μM): 28.44%
- binding ratio to plasma proteins ([1]; 80 μM): 27.12%
- binding ratio to plasma proteins ([1]; 110 μM): 25.68%
- binding ratio to plasma proteins ([2]; 50 μM): 47.31%
- binding ratio to plasma proteins ([2]; 80 μM): 45.15%
- binding ratio to plasma proteins ([2]; 110 μM): 40.50%
- average remaining percentage of intact MT218 ([3]; 1 h): 74.87%
- average remaining percentage of intact MT218 ([3]; 3 h): 20.54%
- average remaining percentage of intact MT218 ([3]; 6 h): 4.61%
- average remaining percentage of intact MT218 ([3]; 28 h): 0%
- average remaining percentage of intact MT218 ([3]; 48 h): 0%
- enzymatic degradation half-life (t1/2) [3]: 1.63 h
- remaining MT218 [4]: 61.1%
- remaining MT218 [5]: 67.5%
- remaining MT218 [6]: 41.0%
- remaining MT218 [7]: 82.9%
- CNR ([8]; 0.02 mmol/kg IV): 0.88 ± 0.06
- CNR ([8]; 0.04 mmol/kg IV): 1.13 ± 0.38
- inhibition rate (CNR2): 12.4%
- inhibition rate (OPRD1): 11.08%
- inhibition rate (CAV1.2): 15.58%
- inhibition rate (GABAA): 24.25%
- AUC [9, 12]: 38.16 µg·h/mL
- AUC [9, 13]: 93.96 µg·h/mL
- AUC [9, 14]: 138.99 µg·h/mL
- AUC [9, 15]: 34.80 µg·h/mL
- AUC [9, 16]: 89.52 µg·h/mL
- AUC [9, 17]: 156.54 µg·h/mL
- AUC Ratio ([9]; AUC(dose)/AUC(low dose), beagle dog ♀, 0.04 mmol/kg): 1
- AUC Ratio ([9]; AUC(dose)/AUC(low dose), beagle dog ♂, 0.04 mmol/kg): 1
- AUC Ratio ([9]; AUC(high dose)/AUC(low dose), beagle dog ♀, 0.2 mmol/kg): 3.64
- AUC Ratio ([9]; AUC(high dose)/AUC(low dose), beagle dog ♂, 0.2 mmol/kg): 4.50
- AUC Ratio ([9]; AUC(middle dose)/AUC(low dose), beagle dog ♀, 0.1 mmol/kg): 2.46
- AUC Ratio ([9]; AUC(middle dose)/AUC(low dose), beagle dog ♂, 0.1 mmol/kg): 2.57
- AUCINF [9, 12]: 38.47 µg·h/mL
- C0 [9, 12]: 59.33 µg/mL
- Cl [9, 12]: 164.04 mL/h/kg
- MRT [9, 12]: 58.2 min
- T1/2 [9, 12]: 44.4 min
- Vz [9, 12]: 175.99 mL/kg
- AUCINF [9, 13]: 94.17 µg·h/mL
- C0 [9, 13]: 146.59 µg/mL
- Cl [9, 13]: 167.64 mL/h/kg
- MRT [9, 13]: 57.6 min
- T1/2 [9, 13]: 40.2 min
- Vz [9, 13]: 161.08 mL/kg
- AUCINF [9, 14]: 139.15 µg·h/mL
- C0 [9, 14]: 268.10 µg/mL
- Cl [9, 14]: 226.54 mL/h/kg
- MRT [9, 14]: 47.4 min
- T1/2 [9, 14]: 37.8 min
- Vz [9, 14]: 205.93 mL/kg
- AUCINF [9, 15]: 34.94 µg·h/mL
- C0 [9, 15]: 50.97 µg/mL
- Cl [9, 15]: 180.20 mL/h/kg
- MRT [9, 15]: 60.6 min
- T1/2 [9, 15]: 45.6 min
- Vz [9, 15]: 197.08 mL/kg
- AUCINF [9, 16]: 89.78 µg·h/mL
- C0 [9, 16]: 149.33 µg/mL
- Cl [9, 16]: 175.72 mL/h/kg
- MRT [9, 16]: 57 min
- T1/2 [9, 16]: 42 min
- Vz [9, 16]: 177.73 mL/kg
- AUCINF [9, 17]: 156.90 µg·h/mL
- C0 [9, 17]: 286.90 µg/mL
- Cl [9, 17]: 202.02 mL/h/kg
- MRT [9, 17]: 52.8 min
- T1/2 [9, 17]: 41.4 min
- Vz [9, 17]: 201.64 mL/kg
- mean plasma elimination half-life (t1/2) ([9]; dogs, 0.1 mmol/kg IV): 41.4 min
- NOAEL (SD rats; repeated daily IV dose for 14 days): 0.46 mmol/kg/day
- NOAEL (SD rats; single IV dose): 1.39 mmol/kg
- accumulation ratio AUC0–24h (D14)/AUC0–24h (D1) of Gd (SD rats; female rats, high dose 1.39 mmol/kg/d IV): 1.22
- accumulation ratio AUC0–24h (D14)/AUC0–24h (D1) of Gd (SD rats; female rats, low dose 0.15 mmol/kg/d IV): 1.41
- accumulation ratio AUC0–24h (D14)/AUC0–24h (D1) of Gd (SD rats; female rats, medium dose 0.46 mmol/kg/d IV): 1.61
- accumulation ratio AUC0–24h (D14)/AUC0–24h (D1) of Gd (SD rats; male rats, high dose 1.39 mmol/kg/d IV): 1.31
- accumulation ratio AUC0–24h (D14)/AUC0–24h (D1) of Gd (SD rats; male rats, low dose 0.15 mmol/kg/d IV): 1.52
- accumulation ratio AUC0–24h (D14)/AUC0–24h (D1) of Gd (SD rats; male rats, medium dose 0.46 mmol/kg/d IV): 1.49
- mortality or moribundity (SD rats; rats, any dose group, up to 1.39 mmol/kg/d): no mortality or morbidity; also recorded: No mortality or moribundity
- clinical observations (body weight, food consumption, temperature, ophthalmoscopy, hematology, coagulation, clinical chemistry, urinalysis) (SD rats; rats, any dose level): No MT218-related changes
- pathological findings (SD rats; rats, low and medium repeated-dosing groups (0.15, 0.46 mmol/kg/d)): No such abnormality
- pathological findings (SD rats; rats, single dose 1.39 mmol/kg): no MT218-related macroscopic and microscopic abnormality
- inhibition of CYP3A4 activity (CYP3A4 [10]): did not inhibit
- induction of mRNA expression of CYP2B6 (CYP2B6): did not induce
- induction on enzyme activity of CYP2B6 (CYP2B6): no induction
- induction of mRNA expression of CYP3A4 (CYP3A4 [11]): did not induce
- induction on enzyme activity of CYP3A4 (CYP3A4 [11]): no induction
- inhibition of CYP2C9 activity (CYP2C9): did not inhibit
